Among the data in the RNAGym collection of RNA variant scans (doi:10.1126/science.aae0568) are yeast fitness values, retold here.

This sample holds only a part of the variants without activity. A value given as a limit tells only on which side of the number the result lay.

B1: tRNA (parent)
chain: GUUCCGUUGGCGUAAUGGUAACGCGUCUCCCUCCUAAGGAGAAGACUGCGGGUUCGAGUCCCGUACGGAACG

The variants in this data set derive from B1. Put plainly: yeast fitness relative to wild type (ratio to wild type); higher = fitter; tRNA-Arg(CCU), competitive growth, 37 C, YPD. Put shortly: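 The tRNA-Arg(CCU) gene variants were made by chemical synthesis with a 3% per-site mutation rate at 69 sites and inserted at the native genomic locus of Saccharomyces cerevisiae. After pooling, the strains were competed in YPD at 37°C for 24 hours in six parallel replicates. Gene amplicons from the start population and each end population were read by 100-nucleotide paired-end sequencing, and Darwinian fitness relative to wild type was taken from genotype frequency changes. Genotypes needed ≥ 100 starting reads, and estimates < 0.5 were set to 0.5.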
For C11U G52A, the yeast fitness came to 0.827. Take G18A U19C C27G C61A U64G C66U: the yeast fitness was ≤ 0.5.

Turning to C5U C11U C29A A40C A45C C61G, the yeast fitness came out at 0.612.

C29A A45C C46G G68C: the yeast fitness was ≤ 0.5. For A45C G50A A57G the value was 0.665; for A14U C55G, 0.578. In the case of A21G G23C C31U C34G A43G A45C G67C it was ≤ 0.5; in that of C11G U13G C30U U32A A37G A40U A57U, ≤ 0.5. As for C5U C49G A69U, the yeast fitness worked out at 0.629. For U13A G23C C49A U64G the value was ≤ 0.5. For U26C A36C C62A the value was ≤ 0.5; for A14C U16C G51C G58A C60A, ≤ 0.5.

For C11G C24U A42C A65C, the yeast fitness is ≤ 0.5. On to G17A C30G, for which the yeast fitness was 0.604. For C4U G6C A21C C30G C46G the value was 0.524; for U2A G9C U16G U32G G52A G63C, ≤ 0.5. Regarding U19G A43C, the yeast fitness was 0.971. In the case of C27G C31G C49A U53C, the yeast fitness is ≤ 0.5.

U2C U13C C61G: the yeast fitness is ≤ 0.5. For the variant U8A G18C C24A U32C A69U, the yeast fitness was found to be 0.565. For the variant G50C A57C C61U, the yeast fitness was 0.613. In the case of G6C U13A C24U C31A U54C it was ≤ 0.5. In the case of G25A U32A it was 0.744. A14G A40G C46U: the yeast fitness is 0.57. In the case of C33U C34A it was 0.574; in that of U53C C62U, 0.737; in that of C11G A14C G23C G41C C61A, ≤ 0.5. For C4G G67C the value was 0.883. For A20U C24G C49G the value was ≤ 0.5; for C62U G68C A69G, 0.567; for C5G G39A C49G C55U A57U, ≤ 0.5. With U19C G68C, the yeast fitness was 0.83. In the case of C5U U35C A69U it was 0.536; in that of U2G G18C G23U U64A, 0.606. In the case of C22G U26C C33U A37U A40C it was ≤ 0.5; in that of G9A U13C C27G U53A C60A A65G, ≤ 0.5. For the variant C5A G6A U16A A45G G50A, the yeast fitness is ≤ 0.5. For C22U G23A G56A the value was ≤ 0.5.

Turning to C5G C22U A36C A42G, the yeast fitness was ≤ 0.5. With G10A G12A G52A C66U, the yeast fitness is ≤ 0.5. For A43U C55U, the yeast fitness stood at 0.768. In the case of U8C U13A A65G, the yeast fitness was 0.716. In the case of A40U U53A C61U it was ≤ 0.5; in that of A21U A42U, 0.792; in that of C5G G25C C49U, 0.689. For the variant C22A C24G A45C, the yeast fitness is 0.564. For C11U C27U U35C C61G the value was 0.606; for U8A C66A G68C, ≤ 0.5; for A20C C60G C62U, ≤ 0.5.

Take U32A G39A G58A C61A C62G: the yeast fitness was ≤ 0.5.

On to C4G C5G A43G G63A, for which the yeast fitness was ≤ 0.5. For A15G G17A A40C the value was ≤ 0.5; for C5G C34G C61A, ≤ 0.5. Consider G10C U16A A65G, for which the yeast fitness was ≤ 0.5. In the case of G10A A21C C24A it was ≤ 0.5. Take U32C U35A U47C: the yeast fitness is ≤ 0.5.

U8C C11U C27A C30G C46U U47A: the yeast fitness turned out to be 0.603.

Turning to G10A A42G A70C, the yeast fitness was ≤ 0.5. In the case of A36C G48C C62U it was ≤ 0.5; in that of U26A G50A, 0.875; in that of G10A G17C C31U G44A C46A, ≤ 0.5. For U16G C60G the value was 0.658. In the case of G39A G56C C66A it was ≤ 0.5; in that of C24U U54C, 0.812; in that of C34U C46U A69G A70U, ≤ 0.5. For the variant A21G U59A A69G, the yeast fitness was ≤ 0.5. In the case of A21U A42G G50C U59C, the yeast fitness is ≤ 0.5.

With C27U C33U U35C, the yeast fitness is ≤ 0.5. In the case of C27G C60U G67C it was ≤ 0.5. In the case of C22U C46G A65G it was ≤ 0.5.

As for C4A A57U, the yeast fitness came out at 0.714.

As to A15U A36C, the yeast fitness is ≤ 0.5. For the variant G12A C24G C29A, the yeast fitness is ≤ 0.5. For C4G C31A G58A the value was 0.635; for C24G A36C A40C A42U, ≤ 0.5; for G12A A45U, 1.03. For U7A C55A the value was 0.571. For G12C A20U G25A A36G C46A U54A A70U the value was ≤ 0.5. Take C4A C29U G67A: the yeast fitness is ≤ 0.5. In the case of C5A C22G C29A A43U G68A it was ≤ 0.5; in that of G18A C31G U47C, ≤ 0.5; in that of A14U A37U A45U, ≤ 0.5. For U26C U35C A37G the value was 0.528. For U2A G52A C61A the value was ≤ 0.5; for C27U C33U G51A A70G, 0.555; for G25A G52U U54C, ≤ 0.5. Regarding C29U G41C, the yeast fitness is 0.776.

On to U19A C29G C46A G68C, for which the yeast fitness is ≤ 0.5. In the case of C5G A37G C46G it was 0.598. In the case of C11G C24G C62U it was 0.528; in that of C30G A43U G48C C55A, 0.557; in that of U13C G51A A65C, ≤ 0.5.

As to U32A A37C A42C C49A U53A, the yeast fitness is ≤ 0.5. With A15G U47C, the yeast fitness is 0.896. For C31G C33G G63A the value was ≤ 0.5; for G10C C29G U32G, ≤ 0.5. Regarding C5A G17C G39C, the yeast fitness is ≤ 0.5.

Regarding U7C U32G G56U, the yeast fitness is ≤ 0.5. For C4U U7C C29G C49A the value was ≤ 0.5.

In the case of A45G C60U, the yeast fitness is 0.743. In the case of G51C U59G it was 0.508; in that of A21C A45G G63C C66U, ≤ 0.5; in that of C55U C62U G67C, ≤ 0.5. For C27G C49U G63C the value was ≤ 0.5.

As for G12A U16A G39C U54C C55U, the yeast fitness is ≤ 0.5. For A14G U54C A70G the value was 0.535; for A36C C66U, 0.575; for U3C C31G C34U G38A, ≤ 0.5. For A15U U16A C27G the value was 0.59; for U3G C24U G58A U59A A65U, 0.514; for G12C U32G C33G, 0.543. For A36C G58A the value was 0.618. Regarding U28C C66A, the yeast fitness came to 0.689.

Regarding C4G G9A A45C A57C G58C, the yeast fitness was ≤ 0.5. In the case of A40C A43G C61G C66U it was 0.683; in that of C61A G67A, 0.582; in that of U3G C34G C62U, ≤ 0.5. For A15C U19A C30U A37C G41A the value was ≤ 0.5; for U13G U35C A70U, 0.508; for U3A A21G A65C, 0.64. For A21G C34U A65C the value was ≤ 0.5; for G6C C31U U35A C46G G48A C49U U64C, ≤ 0.5. Consider C46G C49A G67A, for which the yeast fitness is 0.606. For U2G C11U A40G G50C the value was ≤ 0.5. For the variant C4U C11U C33U, the yeast fitness amounted to 0.575.

Consider G6C A37G A70C, for which the yeast fitness was ≤ 0.5.

Take A14G U16A U47C: the yeast fitness worked out at 0.812.

Turning to U2A C31A, the yeast fitness was 0.815.

Consider C4A G9A A45G, for which the yeast fitness was ≤ 0.5. For C11G U47A G68C, the yeast fitness is ≤ 0.5.

As for G6A C11A C66U, the yeast fitness was 0.592. As to U13A C22G U32C A42C G48C C55G G63A G68C, the yeast fitness is ≤ 0.5.

Turning to U19G U28C A42C, the yeast fitness is 0.669. Take G9A C62G: the yeast fitness turned out to be 0.896. Consider G6A A36U C66A G68C, for which the yeast fitness is ≤ 0.5. For G10C C29G A40G the value was ≤ 0.5; for U53A C60G, 0.617; for C5G C11G A20C C33U C34U C61G, 0.529. For U2A A20C A37G G52A U53A the value was ≤ 0.5; for A45U C66G, 0.617; for C5A C34U C49A G52A, ≤ 0.5. Turning to G6A G41C C55G, the yeast fitness was determined as 0.529. In the case of A20U C30G it was 0.61. For G10A C31U the value was 0.662; for U3G C11U U35A G38A C66U, ≤ 0.5. In the case of G17A C29G U59G C61G C62U it was ≤ 0.5; in that of C4A A14G A20U C49A, 0.87. Turning to G12A C22G C24A G38A, the yeast fitness is ≤ 0.5. For C31G A43U C46G A70U the value was 0.527; for G6A C11A U47C, ≤ 0.5; for U16C G56A G68A, 0.69. For G10A C24G C62U the value was 0.54; for C22A U53G G56C G67C, ≤ 0.5; for G17U U19G A37G C66U A69U, 0.561. Turning to U8C G52A, the yeast fitness is 0.765. For C5G A21U A43G C62A the value was ≤ 0.5; for C46A G68A A70C, 1.11. For C4A U7C C24G C61A C66U the value was ≤ 0.5; for G9A C27U A36G, 0.59.

Take U13G A15C C30G C34A U35A U53C A57U C60G: the yeast fitness amounted to 0.564. In the case of G38C G67U it was 0.549. In the case of U3C A15U C30U it was 0.57; in that of A15U A65G C66A G67C, ≤ 0.5. In the case of U26C G56C A65G it was ≤ 0.5.

C30G A37C C46G G56A: the yeast fitness was ≤ 0.5.

As for U2A A15U U16A C60U C62G A65C A69U, the yeast fitness is ≤ 0.5. In the case of G12A C24A A36U A37G C61U G67U it was ≤ 0.5.
